Consider two compounds from ChEMBL document CHEMBL1821556, “Structure-activity relationships of antitubercular nitroimidazoles. 3. Exploration of the linker and lipophilic tail of ((s)-2-nitro-6,7-dihydro-5H-imidazo[2,1-b][1,3]oxazin-6-yl)-(4-trifluoromethoxybenzyl)amine (6-amino PA-824)” (J Med Chem, 2011).

Series [1] in a line: Solubility of the compound. It is filed as physicochemical. Put shortly:
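Solubility was measured in buffer at pH 6.8 and reported in μg/mL.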

Series [2] can be described thus: Elimination half life in mouse at 5 mg/kg, iv by LC/MS/MS analysis. It is filed as ADME, organism-based. The arrangement: dose 5 mg/kg, route intravenous. To be noted: in vivo, read-out: beta t1/2 (converted). In outline:
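Single intravenous dose of 5mg/kg, using the supernatant of a centrifuged formulation. Blood was sampled at time points from 1min to 24h after dosing. Plasma was extracted and analysed by LC/MS/MS. Pharmacokinetic parameters, including elimination half-life, came from non-compartmental analysis.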

Series [3] has as its system Mycobacterium tuberculosis. Nature of the series: Antitubercular activity against Mycobacterium tuberculosis. The format is functional. In outline:
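Whole-cell assay against replicating Mtb, scored as MIC99 in μM. Run multiple times in two independent laboratories, with discrepant results repeated until concordant. Values are averages of multiple measurements ± SD.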

Series [4] relates to Liver. Briefly: Intrinsic clearance in mouse liver microsome at 5 mg/kg, iv after 24 hrs by LC/MS/MS analysis. The format is ADME. Conditions: microsomes.
Series [5] has as its system Liver. Briefly: Half life in mouse liver microsome at 5 mg/kg, iv after 24 hrs by LC/MS/MS analysis. It is filed as ADME. To be noted: microsomes. On the technique in general: Liver microsomes are vesicles of endoplasmic reticulum, rich in cytochrome P450 enzymes.
The test system of series [6] is Mycobacterium tuberculosis. Briefly: Bactericidal activity against Mycobacterium tuberculosis assessed as minimum concentration required for anaerobicidal activity. The format is functional. In outline: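 Minimum anaerobicidal concentration (μM) against non-replicating Mtb. Run multiple times in two independent laboratories, with discrepant results repeated until concordant. Values are averages of multiple measurements ± SD.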

In brackets after ≈: the same amount, converted by molar mass.

`CCC(=O)N(Cc1ccc(OC(F)(F)F)cc1)[C@@H]1COc2nc([N+](=O)[O-])cn2C1`: in series [1], the solubility result is recorded as “Insoluble”.

For orientation: MIC99 means an inhibitory concentration at the 99% level, which refers to growth in some studies and to a panel of isolates in others. Read a high MIC99 as weaker potency. In the case of `O=[N+]([O-])c1cn2c(n1)OC[C@@H](NCc1ccc(OC(F)(F)F)c(O)c1)C2`, the half-life in series [2] is 24 min. Besides, in series [3], the MIC99 amounted to 0.16 µM (≈ 0.0599 µg/mL). Further, the CL with Liver [4] was determined as 61.9 µL/min/mg. This compound registered a t1/2 in the series with Liver [5] of 22.4 min. Moreover, in series [6], the Activity is 7.5 µM.
